# Screening data as filed in PubChem.
# A selection: hits, their analogues and other compounds. The true share with any hit is near 2.7%.
# PAFAH2 FP inh: PAFAH2 (human) inhibition; Q99487; recombinant PAFAH2, FP-rhodamine activity probe, fluorescence polarization; inhibition, % at 3.39 µM; 0.99% of 340,000 active; AID 492956;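 active = inhibition above the mean over all tested compounds plus 3 SD, cut at about 30% in these data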;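 also: inhibitors block probe labeling of enzyme so polarization drops; 0% = enzyme with DMSO and 100% = wells lacking PAFAH2 protein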
# PAFAH1B3 inh: blocks human PAF acetylhydrolase 1B catalytic subunit 3; Q15102; recombinant PAFAH1B3, FP-rhodamine probe, fluorescence polarization; inhibition, % at 3.39 µM; 0.28% of 340,000 active; AID 492972;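 active = inhibition above the screen-wide average of all tested compounds plus 3 SD, cut at about 25% in these data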;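 also: 0% = enzyme with DMSO only and 100% = wells lacking PAFAH1B3 protein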
# Target sequence (Q15102 whole entry, looked up): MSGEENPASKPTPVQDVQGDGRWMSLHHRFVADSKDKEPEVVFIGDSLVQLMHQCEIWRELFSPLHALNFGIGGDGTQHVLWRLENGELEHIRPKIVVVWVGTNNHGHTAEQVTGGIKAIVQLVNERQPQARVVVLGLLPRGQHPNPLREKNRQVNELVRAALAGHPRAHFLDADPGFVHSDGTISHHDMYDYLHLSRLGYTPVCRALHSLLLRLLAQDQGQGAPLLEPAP
# PAFAH1B2 FP inh: inhibitors of human PAFAH1B2 | P68402 | AID 492953 | 1.2% of 340,000 active | inhibition, % at 3.39 µM | recombinant PAFAH1B2, FP-rhodamine activity probe, fluorescence polarization;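 active = inhibition above the mean of all tested compounds plus 3 SD, cut at about 24% in these data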;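 also: 0% = enzyme with DMSO and 100% = wells lacking PAFAH1B2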
# Target sequence (P68402 whole entry, looked up): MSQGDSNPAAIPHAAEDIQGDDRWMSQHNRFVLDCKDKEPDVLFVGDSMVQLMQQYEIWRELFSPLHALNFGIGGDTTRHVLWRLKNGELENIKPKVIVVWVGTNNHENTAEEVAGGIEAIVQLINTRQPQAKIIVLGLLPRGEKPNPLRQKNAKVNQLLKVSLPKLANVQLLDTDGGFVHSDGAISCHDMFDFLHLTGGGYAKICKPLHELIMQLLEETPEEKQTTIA
# pPAFAH FP inh: pPAFAH (human) enzyme inhibition | Q13093 | recombinant pPAFAH, FP-rhodamine probe fluorescence polarization | inhibition, % at 3.39 µM | 1.5% of 330,000 active | AID 463082;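 active = inhibition above the mean inhibition across the screen plus 3 SD, cut at about 25% in these data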;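 also: inhibitors block binding of the rhodamine activity-based probe so polarization drops; 0% = enzyme with DMSO and 100% = wells lacking pPAFAH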
# RBBP9 inh: human RBBP9 hydrolase inhibition; recombinant RBBP9, FP-Rh probe fluorescence polarization; inhibition, % at 7.94 µM; 0.2% of 220,000 active;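 active = inhibition above the campaign mean of all tested compounds plus 3 SD, cut at about 14% in these data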;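 also: plate controls were DMSO wells with RBBP9 for no effect and wells lacking RBBP9 protein for full effect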
#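 System: RBBP9 protein / Quantity: 2.5 µM RBBP9 dispensing solution, before mixing / Also added: Serine-hydrolase probe FP-Rh, 375 nM pre-mixing / Dosing: 7.94 µM single dose, 0.794% DMSO / Timing: enzyme-compound preincubation 30 min, then probe labeling 45 min, 25 °C / Signal: FP readout at 525/598 nm / Controls: DMSO-treated enzyme wells and wells lacking RBBP9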
# The depositor's hits bear a star; nt = no result given.
SMILES,PAFAH2 FP inh,PAFAH1B3 inh,PAFAH1B2 FP inh,pPAFAH FP inh,RBBP9 inh
C=CCN(CC=C)S(=O)(=O)c1ccc2nc(NC(=O)C3CCCO3)sc2c1 (stereo unspecified),7,8,1,3,-8
Cc1c(C(=O)OCC(=O)N(C)c2ccccc2)oc2ccccc12,1,-1,4,1,nt
CCOC(=O)Cc1cc(=O)n2[nH]cc(-c3cccc(Br)c3)c2n1,31*,8,13,31*,-4
O=C(c1ccc(CS(=O)Cc2ccc(Cl)cc2)o1)N1CCN(c2cccc(Cl)c2)CC1 (stereo unspecified),6,-4,4,26*,nt
O=S1(=O)CCOC[C@H](CC2CCCCC2)N1Cc1cccc(F)c1,2,2,24*,1,nt
O=C(Oc1ccc(Br)cc1C(=S)N1CCOCC1)c1ccc([N+](=O)[O-])cc1[N+](=O)[O-],6,3,-1,-4,nt
O=S(=O)(NC(CO)Cc1ccccc1)c1ccc(Br)cc1F (stereo unspecified),1,3,29*,nt,nt
Cc1ccc(NC(=O)Cc2nc(CCl)cs2)cc1,23,-3,5,32*,-3
O=C(COC(=O)c1ccc(F)cc1Cl)NC1CCCCCCC1,86*,8,5,33*,nt
O=[N+]([O-])c1ccccc1S(=O)(=O)NCCSc1ccccc1,12,7,29*,1,nt
O=C(COc1ccc(S(=O)(=O)Nc2ccccc2)cc1)N1CCOCC1,5,3,-2,27*,5
COc1cc(N=Nc2ccccc2C(=O)O)ccc1O,-9,4,4,3,-2
Cc1cc(C)n(-c2ccc(C(=O)OCC(=O)Nc3ccc([N+](=O)[O-])cc3)cc2)n1,26,14,4,25*,-12
COc1ccc2nc3oc(C(=O)N4CCC(C(N)=O)CC4)cc3cc2c1,5,18,-1,31*,2
CC1CCN(C(C)C(=O)Nc2ccc(S(=O)(=O)N3CCCC3)cc2)CC1 (stereo unspecified),-2,5,11,2,nt
CC(=O)c1cccc(NC(=O)C(C)OC(=O)CCN=C2NS(=O)(=O)c3ccccc32)c1 (stereo unspecified),106*,86*,106*,-7,nt
Cc1nnc(SCC(=O)Nc2cc(C(N)=O)cc(C(N)=O)c2)n1-c1ccccc1,2,-2,28*,3,nt
COc1ccccc1Nc1nc2ccccc2n1C,3,0,-1,28*,-5
O=C(COC(=O)c1sc2ccccc2c1Cl)NC1CCCCC1,-8,0,0,31*,-9
O=C(O)CCc1nc(-c2ccccc2Cl)no1,-6,0,-1,5,1
COc1ccc(NS(=O)(=O)c2ccc(O)c(C(=O)OCC(=O)NC(C)C3CC4CCC3C4)c2)cc1 (stereo unspecified),20,3,17,31*,-5
Cc1nc(SCCc2ccccc2)[nH]c(=O)c1C,2,7,6,27*,nt
COc1ccccc1NC(=O)COC(=O)/C=C/c1ccccc1[N+](=O)[O-],12,8,3,26*,-1
CCc1ccc(N2CC(C)Cn3c2nc2c3c(=O)[nH]c(=O)n2C)cc1 (stereo unspecified),6,0,6,34*,nt
O=S(=O)(Nc1ccc2c(c1)nc1n2CCN(Cc2ccccc2)C1)c1ccccc1,8,-8,8,26*,-8
SMILES,PAFAH2 FP inh,PAFAH1B3 inh,PAFAH1B2 FP inh,pPAFAH FP inh,RBBP9 inh
O=c1[nH]cc([N+](=O)[O-])cc1Br,0,5,-3,1,-4
O=C1CCc2cc(S(=O)(=O)NCCC(=O)N3CCN(c4cccc(Cl)c4)CC3)ccc2N1,0,-4,-4,7,-14
COC(=O)CCCC1=CC2=CC(=O)C(C)(OC(=O)c3cnc4ccccc4n3)C(=O)C2=CO1 (stereo unspecified),nt,nt,nt,32*,nt
O=C(O)CN1C(=O)C2C3CC(C2C1=O)C1C(c2ccc(F)cc2)c2sc(=O)[nH]c2SC31 (stereo unspecified),-2,9,54*,3,-4
CC(NC(=O)C12CC3CC(CC(C3)C1)C2)c1ccc(F)cc1 (stereo unspecified),-3,6,20,2,nt
Cc1nn(CC(=O)c2ccccc2)c(=O)c2nn(-c3ccccc3F)c(C)c12,0,1,4,6,1
CCCC[n+]1ccn(C2=C([O-])c3ccccc3C(=O)/C2=N\S(=O)(=O)c2ccc(Br)cc2)c1,1,18,7,3,-13
O=C1OCC(c2ccccc2)=C1c1ccccc1,2,6,-1,4,nt
COc1ccc(C(=O)NC(=S)NC(C)(C)C)cc1Br,-10,11,-2,6,-5
Cc1c(NC(=O)C23CC4CC(CC(C)(C4)C2)C3)c(=O)n(-c2ccccc2)n1C,50*,4,35*,3,1
N#Cc1c(C(F)(F)F)cc(=O)n2c1[nH]c1ccccc12,7,19,6,nt,nt
CCc1ccc(OCc2cnc(Cl)s2)cc1,-3,5,-1,1,-5
Cc1cn(C2CCCCC2)c(=O)n(-c2ccccc2)c1=O,-5,-7,4,nt,nt
Cc1nc(N)sc1-c1csc(N(C)c2ccc(O)cc2)n1,5,6,3,27*,-5
O=C(NC(=S)NC1C2CC3CC(C2)CC1C3)C12CC3CC(CC(C3)C1)C2 (stereo unspecified),9,-7,0,-1,-9
Nc1ncccc1C(=O)OCC(=O)N1CCN(S(=O)(=O)c2ccc(Cl)cc2)CC1,5,6,24*,-4,nt
Cc1ccc2nc(C)c(C(=O)NN=C3CCN(C)CC3)n2c1,4,5,1,5,-8
O=C(C[C@H]1C/C=C\CC[C@H](Cc2ccc(F)cc2)C(=O)O[C@@H](c2ccccc2)CNC1=O)N[C@H](CO)Cc1ccccc1,7,2,13,2,nt
COc1ccc(CNC(=O)COc2ccc(S(=O)(=O)N3CCCCC3)cc2)cc1,2,2,-1,28*,nt
CCOC(=O)c1c(-c2ccccc2)csc1NC(=O)/C(C#N)=C/c1ccc(OC)c(OC)c1,-7,-3,0,17,0
COc1cccc(CNC(=O)CCn2ccc3cc(S(=O)(=O)N4CCC(C)CC4)ccc32)c1,4,7,25*,4,nt
CC(=O)Nc1ccc(S(=O)(=O)NCC2CCC(C(=O)N3CCCCC3)CC2)cc1 (stereo unspecified),-2,3,2,-1,nt
O=C(COC(=O)/C=C/c1ccccc1[N+](=O)[O-])Nc1ccc2[nH]c(=O)[nH]c2c1,-4,13,4,14,nt
Cc1nn(-c2ccccc2)c(Cl)c1C(=O)NCCCCNC(=O)c1c(C)nn(-c2ccccc2)c1Cl,-11,6,4,6,2
COc1ccc(/C=N\NC(=O)c2ccc(=O)[nH]n2)cc1O,7,1,-1,2,-1
COc1ccccc1NC(=O)c1sc2nc(N3CCOCC3)c3c(c2c1N)CCCC3,5,3,2,8,nt
